In brackets after ≈: the same amount, converted by molar mass.
Legend:
[1] = test system: Enterococcus faecalis; assay: Antibacterial activity against Enterococcus faecalis isolated from human incubated for 24 hrs followed by serial sub-cultivation for 24 hrs by microdilution; assay type: functional
How it was run: (§1)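 MBC: after the 24 h LB broth microdilution (1.0 × 10⁴ CFU per well, 160 rpm), wells were serially sub-cultured into fresh broth plates and incubated a further 24 h. MBC is the lowest concentration with no visible growth, taken as 99.5% killing of the original inoculum. Duplicate, repeated three times.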

[2] = test system: Talaromyces funiculosus; assay: Antifungal activity against Penicillium funiculosum ATCC 36839 incubated for 72 hrs followed by serial sub-cultivation for 72 hrs by serial dilution technique; assay type: functional; details: ATCC 36839, 72 h
How it was run: (§2)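 MFC: material from 72 h malt broth microdilution wells was serially sub-cultured into fresh broth plates and incubated a further 72 h at 28 °C. Fungicidal concentration is taken from growth after sub-culture. Duplicate, repeated three times.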

[3] = test system: Enterococcus faecalis; assay: Antibacterial activity against Enterococcus faecalis isolated from human after 24 hrs by microdilution method; assay type: functional
How it was run: (§3)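 Broth microdilution in 96-well plates. Bacterial suspensions were adjusted in sterile saline to 1.0 × 10⁵ CFU/ml, prepared daily and kept at 4 °C. Compound was added to LB broth with 1.0 × 10⁴ CFU per well and shaken at 160 rpm for 24 h at […] (so in the source). MIC is the lowest concentration with no visible growth under a binocular microscope. OD655 was also read. Duplicate, repeated three times.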

[4] = test system: Pseudomonas aeruginosa; assay: Antibacterial activity against Pseudomonas aeruginosa ATCC 27853 incubated for 24 hrs followed by serial sub-cultivation for 24 hrs by microdilution; assay type: functional; details: ATCC 27853, 24 h; how it was run: as §1
[5] = test system: Aspergillus niger; assay: Antifungal activity against Aspergillus niger ATCC 6275 after 72 hrs by serial dilution technique; assay type: functional; details: ATCC 6275, 72 h
How it was run: (§4)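 Modified microdilution in 96-well plates. Fungi were kept on malt agar at 4 °C. Spores were washed off in sterile 0.85% saline with 0.1% Tween 80. Compounds were dissolved at 1 mg/ml in 5% DMSO with 0.1% Tween 80 and added to malt broth with inoculum. Plates were shaken at 160 rpm for 72 h at 28 °C. Duplicate, repeated three times.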

[6] = test system: Aspergillus fumigatus; assay: Ratio of ketoconazole to compound for Aspergillus fumigatus isolated from human; assay type: functional
[7] = test system: Aspergillus niger; assay: Ratio of bifonazole to compound for Aspergillus niger ATCC 6275; assay type: functional
[8] = test system: Micrococcus flavus; assay: Antibacterial activity against Micrococcus flavus ATCC 10240 after 24 hrs by microdilution method; assay type: functional; details: ATCC 10240, 24 h; how it was run: as §3
[9] = test system: Aspergillus ochraceus; assay: Antifungal activity against Aspergillus ochraceus after 72 hrs by serial dilution technique
[10] = test system: Salmonella typhimurium; assay: Antibacterial activity against Salmonella Typhimurium ATCC 13311 incubated for 24 hrs followed by serial sub-cultivation for 24 hrs by microdilution; assay type: functional, Salmonella enterica subsp. enterica serovar Typhimurium; details: Salmonella enterica, ATCC 13311, 24 h; how it was run: as §1
[11] = test system: Penicillium ochrochloron; assay: Ratio of bifonazole to compound for Penicillium ochrochloron ATCC 9112; assay type: functional
[12] = test system: Escherichia coli; assay: Antibacterial activity against Escherichia coli ATCC 35210 incubated for 24 hrs followed by serial sub-cultivation for 24 hrs by microdilution; assay type: functional; details: ATCC 35210, 24 h; how it was run: as §1
[13] = test system: Salmonella typhimurium; assay: Antibacterial activity against Salmonella Typhimurium ATCC 13311 after 24 hrs by microdilution method; assay type: functional, Salmonella enterica subsp. enterica serovar Typhimurium; details: Salmonella enterica, ATCC 13311, 24 h; how it was run: as §3
[14] = test system: Candida albicans; assay: Antifungal activity against Candida albicans isolated from human incubated for 72 hrs followed by serial sub-cultivation for 72 hrs by serial dilution technique; assay type: functional; how it was run: as §2
[15] = test system: Talaromyces funiculosus; assay: Ratio of bifonazole to compound for Penicillium funiculosum ATCC 36839; assay type: functional
[16] = test system: Aspergillus flavus; assay: Antifungal activity against Aspergillus flavus ATCC 9643 incubated for 72 hrs followed by serial sub-cultivation for 72 hrs by serial dilution technique; assay type: functional; details: ATCC 9643, 72 h; how it was run: as §2
[17] = test system: Aspergillus ochraceus; assay: Ratio of bifonazole to compound for Aspergillus ochraceus ATCC 12066; assay type: functional
[18] = test system: Penicillium ochrochloron; assay: Antifungal activity against Penicillium ochrochloron ATCC 9112 incubated for 72 hrs followed by serial sub-cultivation for 72 hrs by serial dilution technique; assay type: functional; details: ATCC 9112, 72 h; how it was run: as §2
[19] = test system: Micrococcus flavus; assay: Antibacterial activity against Micrococcus flavus ATCC 10240 incubated for 24 hrs followed by serial sub-cultivation for 24 hrs by microdilution; assay type: functional; details: ATCC 10240, 24 h; how it was run: as §1
[20] = test system: Trichoderma viride; assay: Antifungal activity against Trichoderma viride IAM 5061 incubated for 72 hrs followed by serial sub-cultivation for 72 hrs by serial dilution technique; assay type: functional; details: IAM 5061, 72 h; how it was run: as §2
[21] = test system: Penicillium ochrochloron; assay: Ratio of ketoconazole to compound for Penicillium ochrochloron ATCC 9112; assay type: functional
[22] = test system: Staphylococcus aureus; assay: Antibacterial activity against Staphylococcus aureus ATCC 6538 incubated for 24 hrs followed by serial sub-cultivation for 24 hrs by microdilution method; assay type: functional; details: ATCC 6538, 24 h; how it was run: as §1
[23] = test system: Staphylococcus aureus; assay: Antibacterial activity against Staphylococcus aureus ATCC 6538 after 24 hrs by microdilution method; assay type: functional; details: ATCC 6538, 24 h; how it was run: as §3
[24] = test system: Listeria monocytogenes; assay: Antibacterial activity against Listeria monocytogenes NCTC 7973 after 24 hrs by microdilution method; assay type: functional; details: NCTC 7973, 24 h; how it was run: as §3
[25] = test system: Aspergillus ochraceus; assay: Antifungal activity against Aspergillus ochraceus ATCC 12066 after 72 hrs by serial dilution technique; assay type: functional; details: ATCC 12066, 72 h; how it was run: as §4
[26] = test system: Trichoderma viride; assay: Ratio of bifonazole to compound for Trichoderma viride IAM 5061; assay type: functional
[27] = test system: Bacillus cereus; assay: Antibacterial activity against clinical isolate of Bacillus cereus after 24 hrs by microdilution method; assay type: functional; how it was run: as §3
[28] = test system: Listeria monocytogenes; assay: Antibacterial activity against Listeria monocytogenes NCTC 7973 incubated for 24 hrs followed by serial sub-cultivation for 24 hrs by microdilution; assay type: functional; details: NCTC 7973, 24 h; how it was run: as §1
[29] = test system: Candida albicans; assay: Ratio of ketoconazole to compound for Candida albicans isolated from human; assay type: functional
[30] = test system: Pseudomonas aeruginosa; assay: Antibacterial activity against Pseudomonas aeruginosa ATCC 27853 after 24 hrs by microdilution method; assay type: functional; details: ATCC 27853, 24 h; how it was run: as §3
[31] = test system: Escherichia coli; assay: Antibacterial activity against Escherichia coli ATCC 35210 after 24 hrs by microdilution method; assay type: functional; details: ATCC 35210, 24 h; how it was run: as §3
[32] = test system: Candida albicans; assay: Ratio of bifonazole to compound for Candida albicans isolated from human; assay type: functional
[33] = test system: Aspergillus ochraceus; assay: Antifungal activity against Aspergillus ochraceus ATCC 12066 incubated for 72 hrs followed by serial sub-cultivation for 72 hrs by serial dilution technique; assay type: functional; details: ATCC 12066, 72 h; how it was run: as §2
[34] = test system: Aspergillus ochraceus; assay: Ratio of ketoconazole to compound for Aspergillus ochraceus ATCC 12066; assay type: functional
[35] = test system: Penicillium ochrochloron; assay: Antifungal activity against Penicillium ochrochloron ATCC 9112 after 72 hrs by serial dilution technique; assay type: functional; details: ATCC 9112, 72 h; how it was run: as §4
[36] = test system: Pseudomonas aeruginosa; assay: Ratio of ampicillin MIC to compound MIC for Pseudomonas aeruginosa ATCC 27853; assay type: functional
[37] = test system: Bacillus cereus; assay: Antibacterial activity against clinical isolate of Bacillus cereus incubated for 24 hrs followed by serial sub-cultivation for 24 hrs by microdilution; assay type: functional; how it was run: as §1
[38] = test system: Aspergillus flavus; assay: Antifungal activity against Aspergillus flavus ATCC 9643 after 72 hrs by serial dilution technique; assay type: functional; details: ATCC 9643, 72 h; how it was run: as §4
[39] = test system: Trichoderma viride; assay: Antifungal activity against Trichoderma viride IAM 5061 after 72 hrs by serial dilution technique; assay type: functional; details: IAM 5061, 72 h; how it was run: as §4
[40] = test system: Talaromyces funiculosus; assay: Antifungal activity against Penicillium funiculosum ATCC 36839 after 72 hrs by serial dilution technique; assay type: functional; details: ATCC 36839, 72 h; how it was run: as §4
[41] = test system: Aspergillus niger; assay: Antifungal activity against Aspergillus niger ATCC 6275 incubated for 72 hrs followed by serial sub-cultivation for 72 hrs by serial dilution technique; assay type: functional; details: ATCC 6275, 72 h; how it was run: as §2
[42] = test system: Aspergillus fumigatus; assay: Antifungal activity against Aspergillus fumigatus isolated from human incubated for 72 hrs followed by serial sub-cultivation for 72 hrs by serial dilution technique; assay type: functional; how it was run: as §2
[43] = test system: Candida albicans; assay: Antifungal activity against Candida albicans isolated from human after 72 hrs by serial dilution technique; assay type: functional; how it was run: as §4

MIC [3]: 51.7 µM (≈ 15 µg/mL)
MIC [5]: 34.5 µM (≈ 10 µg/mL)
MIC [8]: 51.7 µM (≈ 15 µg/mL)
MIC [9]: 51.7 µM (≈ 15 µg/mL)
MIC [13]: 51.7 µM (≈ 15 µg/mL)
MIC [23]: 68.9 µM (≈ 20 µg/mL)
MIC [24]: 86.2 µM (≈ 25 µg/mL)
MIC [25]: 68.9 µM (≈ 20 µg/mL)
MIC [27]: 86.2 µM (≈ 25 µg/mL)
MIC [30]: 68.9 µM (≈ 20 µg/mL)
MIC [31]: 51.7 µM (≈ 15 µg/mL)
MIC [35]: 68.9 µM (≈ 20 µg/mL)
MIC [38]: 68.9 µM (≈ 20 µg/mL)
MIC [39]: 34.5 µM (≈ 10 µg/mL)
MIC [40]: 34.5 µM (≈ 10 µg/mL)
MIC [43]: 34.5 µM (≈ 10 µg/mL)
SMILES: CCNc1nc(C)c(C(=O)/C=C/c2ccc(F)cc2)s1
MBC [1]: 68.9 µM (≈ 20 µg/mL)
MFC [2]: 68.9 µM (≈ 20 µg/mL)
MBC [4]: 68.9 µM (≈ 20 µg/mL)
Ratio [6]: 10
Ratio [7]: 10
MBC [10]: 51.7 µM (≈ 15 µg/mL)
Ratio [11]: 10
MBC [12]: 68.9 µM (≈ 20 µg/mL)
MFC [14]: 68.9 µM (≈ 20 µg/mL)
Ratio [15]: 10
MFC [16]: 86.2 µM (≈ 25 µg/mL)
Ratio [17]: 10
MFC [18]: 86.2 µM (≈ 25 µg/mL)
MBC [19]: 68.9 µM (≈ 20 µg/mL)
MFC [20]: 68.9 µM (≈ 20 µg/mL)
Ratio [21]: 10
MBC [22]: 68.9 µM (≈ 20 µg/mL)
Ratio [26]: 10
MBC [28]: 103 µM (≈ 30 µg/mL)
Ratio [29]: 10
Ratio [32]: 10
MFC [33]: 86.2 µM (≈ 25 µg/mL)
Ratio [34]: 10
Ratio [36]: 10
MBC [37]: 86.2 µM (≈ 25 µg/mL)
MFC [41]: 51.7 µM (≈ 15 µg/mL)
MFC [42]: 68.9 µM (≈ 20 µg/mL)
